Laboratory results as given in ChEMBL document CHEMBL4325842, “Design, synthesis, and biological evaluation of novel aminopyrimidinylisoindolines as AXL kinase inhibitors” (Bioorg Med Chem Lett, 2018).

Columns and labels:
[1] = target: T1, Tyrosine-protein kinase receptor UFO (Homo sapiens, UniProt P30530); assay: Inhibition of N-terminal His-tagged recombinant human AXL (473 to end amino acids) expressed by baculovirus in Sf9 cells using axltide substrate and ATP by ADP-Glo luminescence assay
T1 sequence (P30530 whole entry): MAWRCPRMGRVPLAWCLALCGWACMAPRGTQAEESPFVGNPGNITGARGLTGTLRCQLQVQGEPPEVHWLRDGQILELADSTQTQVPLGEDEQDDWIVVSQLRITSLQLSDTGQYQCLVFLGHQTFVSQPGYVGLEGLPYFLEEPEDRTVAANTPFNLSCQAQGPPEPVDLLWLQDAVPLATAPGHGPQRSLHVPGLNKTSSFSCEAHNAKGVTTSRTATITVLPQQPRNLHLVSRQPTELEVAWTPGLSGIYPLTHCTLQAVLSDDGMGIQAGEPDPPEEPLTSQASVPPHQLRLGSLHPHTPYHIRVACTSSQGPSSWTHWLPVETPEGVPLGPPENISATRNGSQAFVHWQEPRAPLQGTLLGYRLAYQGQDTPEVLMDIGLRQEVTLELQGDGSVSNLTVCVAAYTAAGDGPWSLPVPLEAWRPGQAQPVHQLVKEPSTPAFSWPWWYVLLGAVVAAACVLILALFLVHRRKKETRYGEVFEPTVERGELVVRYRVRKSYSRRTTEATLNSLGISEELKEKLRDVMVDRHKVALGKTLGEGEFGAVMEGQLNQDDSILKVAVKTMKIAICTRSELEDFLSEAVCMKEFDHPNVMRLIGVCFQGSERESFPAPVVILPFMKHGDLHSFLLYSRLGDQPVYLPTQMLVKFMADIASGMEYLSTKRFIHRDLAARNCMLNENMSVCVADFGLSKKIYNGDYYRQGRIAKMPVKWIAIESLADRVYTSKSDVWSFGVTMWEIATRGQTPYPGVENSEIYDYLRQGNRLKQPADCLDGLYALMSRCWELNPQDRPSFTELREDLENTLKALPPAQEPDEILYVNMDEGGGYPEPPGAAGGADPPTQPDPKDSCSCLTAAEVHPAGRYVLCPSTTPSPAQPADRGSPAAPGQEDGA

[2] = test system: HeLa; assay: Antiproliferative activity against human HeLa cells after 2 days by spectrophotometric analysis; assay type: functional; settings: 48 h
Procedure, shortened: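 Cells from ATCC were kept in RPMI 1640 with 5% FBS. They were exposed to graded concentrations in DMSO/RPMI for 48 h at 37 C under 5% CO2, then fixed with 50% trichloroacetic acid. Cellular protein was read at 540 nm at time zero and at 48 h, with and without compound. TGI (100% growth inhibition) was taken from the concentration-response curve.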

[3] = test system: HepG2; assay: Antiproliferative activity against human HepG2 cells after 2 days by spectrophotometric analysis; assay type: functional; settings: HepG2, 48 h
[4] = target: Serine/threonine-protein kinase B-raf (Homo sapiens) (UniProt P15056); assay: Inhibition of human BRAF at 10 uM using MEK1 (K97R) as substrate by [gamma-33P]-ATP assay relative to control
Chain of Serine/threonine-protein kinase B-raf (Homo sapiens) (P15056 whole entry): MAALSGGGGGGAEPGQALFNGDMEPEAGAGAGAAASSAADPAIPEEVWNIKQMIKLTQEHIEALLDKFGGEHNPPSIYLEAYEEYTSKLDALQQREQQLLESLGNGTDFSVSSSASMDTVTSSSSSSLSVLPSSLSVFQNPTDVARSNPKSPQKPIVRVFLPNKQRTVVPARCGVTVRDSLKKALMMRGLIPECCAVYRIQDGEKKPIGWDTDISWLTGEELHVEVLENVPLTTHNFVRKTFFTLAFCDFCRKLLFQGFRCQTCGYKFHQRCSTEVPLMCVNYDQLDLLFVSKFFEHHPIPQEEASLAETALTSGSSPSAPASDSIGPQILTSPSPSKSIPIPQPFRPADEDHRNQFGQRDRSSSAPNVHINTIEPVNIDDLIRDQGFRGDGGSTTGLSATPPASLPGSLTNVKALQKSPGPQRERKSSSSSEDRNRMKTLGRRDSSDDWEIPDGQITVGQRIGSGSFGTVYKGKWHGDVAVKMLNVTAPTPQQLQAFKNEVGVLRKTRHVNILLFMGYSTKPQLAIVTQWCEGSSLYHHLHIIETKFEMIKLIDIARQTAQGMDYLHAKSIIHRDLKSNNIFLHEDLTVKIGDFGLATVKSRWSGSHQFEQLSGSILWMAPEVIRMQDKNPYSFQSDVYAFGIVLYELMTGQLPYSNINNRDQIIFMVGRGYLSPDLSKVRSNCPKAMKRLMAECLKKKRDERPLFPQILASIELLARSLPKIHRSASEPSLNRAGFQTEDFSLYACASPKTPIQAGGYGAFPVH
Procedure, shortened: (§1)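 Commercial kinase panel screen at a single concentration of 10 μM. % inhibition was calculated as 100 minus % activity.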

[5] = target: Tyrosine-protein kinase JAK1 (Homo sapiens) (UniProt P23458); assay: Inhibition of human JAK1 at 10 uM using poly[Glu:Tyr] (4:1) as substrate by [gamma-33P]-ATP assay relative to control; procedure, shortened: as §1
[6] = target: Vascular endothelial growth factor receptor 2 (Homo sapiens) (UniProt P35968); assay: Inhibition of human KDR at 10 uM using poly[Glu:Tyr] (4:1) as substrate by [gamma-33P]-ATP assay relative to control; procedure, shortened: as §1
Chain of Vascular endothelial growth factor receptor 2 (Homo sapiens) (P35968 whole entry): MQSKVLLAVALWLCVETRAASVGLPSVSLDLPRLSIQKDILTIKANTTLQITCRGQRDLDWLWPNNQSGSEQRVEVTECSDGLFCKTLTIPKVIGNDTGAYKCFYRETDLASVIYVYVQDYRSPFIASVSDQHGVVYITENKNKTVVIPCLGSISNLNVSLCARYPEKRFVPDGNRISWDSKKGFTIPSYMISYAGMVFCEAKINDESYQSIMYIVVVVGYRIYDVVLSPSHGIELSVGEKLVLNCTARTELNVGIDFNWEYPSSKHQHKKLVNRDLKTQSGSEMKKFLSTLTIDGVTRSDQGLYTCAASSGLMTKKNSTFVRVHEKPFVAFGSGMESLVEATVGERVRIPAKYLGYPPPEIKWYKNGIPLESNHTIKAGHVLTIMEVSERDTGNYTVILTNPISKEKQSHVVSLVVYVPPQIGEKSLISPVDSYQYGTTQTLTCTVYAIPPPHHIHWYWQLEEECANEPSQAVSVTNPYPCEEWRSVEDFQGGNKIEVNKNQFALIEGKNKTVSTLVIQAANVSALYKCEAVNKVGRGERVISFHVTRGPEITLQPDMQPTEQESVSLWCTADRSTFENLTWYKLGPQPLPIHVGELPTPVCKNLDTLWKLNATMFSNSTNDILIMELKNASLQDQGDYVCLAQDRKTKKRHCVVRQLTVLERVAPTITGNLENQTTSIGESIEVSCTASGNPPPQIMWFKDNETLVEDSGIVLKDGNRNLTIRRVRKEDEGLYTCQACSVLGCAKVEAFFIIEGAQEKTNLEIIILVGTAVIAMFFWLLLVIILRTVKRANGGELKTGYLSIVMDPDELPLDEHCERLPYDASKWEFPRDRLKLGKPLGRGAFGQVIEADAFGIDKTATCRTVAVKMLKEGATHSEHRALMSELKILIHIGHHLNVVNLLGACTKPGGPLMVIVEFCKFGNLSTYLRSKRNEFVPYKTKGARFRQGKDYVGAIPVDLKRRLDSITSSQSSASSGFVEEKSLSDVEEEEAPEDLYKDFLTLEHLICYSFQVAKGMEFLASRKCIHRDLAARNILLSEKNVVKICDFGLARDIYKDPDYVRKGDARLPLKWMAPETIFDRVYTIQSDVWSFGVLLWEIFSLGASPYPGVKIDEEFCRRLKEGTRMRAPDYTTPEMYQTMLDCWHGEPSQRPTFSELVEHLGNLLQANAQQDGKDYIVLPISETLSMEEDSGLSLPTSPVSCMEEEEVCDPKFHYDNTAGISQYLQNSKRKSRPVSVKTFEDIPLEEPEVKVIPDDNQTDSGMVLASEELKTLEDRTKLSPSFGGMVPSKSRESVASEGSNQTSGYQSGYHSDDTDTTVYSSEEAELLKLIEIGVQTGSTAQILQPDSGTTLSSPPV

[7] = target: Tyrosine-protein kinase Mer (Homo sapiens) (UniProt Q12866); assay: Inhibition of human MER at 10 uM using poly[Glu:Tyr] (4:1) as substrate by [gamma-33P]-ATP assay relative to control; procedure, shortened: as §1
Chain of Tyrosine-protein kinase Mer (Homo sapiens) (Q12866 whole entry): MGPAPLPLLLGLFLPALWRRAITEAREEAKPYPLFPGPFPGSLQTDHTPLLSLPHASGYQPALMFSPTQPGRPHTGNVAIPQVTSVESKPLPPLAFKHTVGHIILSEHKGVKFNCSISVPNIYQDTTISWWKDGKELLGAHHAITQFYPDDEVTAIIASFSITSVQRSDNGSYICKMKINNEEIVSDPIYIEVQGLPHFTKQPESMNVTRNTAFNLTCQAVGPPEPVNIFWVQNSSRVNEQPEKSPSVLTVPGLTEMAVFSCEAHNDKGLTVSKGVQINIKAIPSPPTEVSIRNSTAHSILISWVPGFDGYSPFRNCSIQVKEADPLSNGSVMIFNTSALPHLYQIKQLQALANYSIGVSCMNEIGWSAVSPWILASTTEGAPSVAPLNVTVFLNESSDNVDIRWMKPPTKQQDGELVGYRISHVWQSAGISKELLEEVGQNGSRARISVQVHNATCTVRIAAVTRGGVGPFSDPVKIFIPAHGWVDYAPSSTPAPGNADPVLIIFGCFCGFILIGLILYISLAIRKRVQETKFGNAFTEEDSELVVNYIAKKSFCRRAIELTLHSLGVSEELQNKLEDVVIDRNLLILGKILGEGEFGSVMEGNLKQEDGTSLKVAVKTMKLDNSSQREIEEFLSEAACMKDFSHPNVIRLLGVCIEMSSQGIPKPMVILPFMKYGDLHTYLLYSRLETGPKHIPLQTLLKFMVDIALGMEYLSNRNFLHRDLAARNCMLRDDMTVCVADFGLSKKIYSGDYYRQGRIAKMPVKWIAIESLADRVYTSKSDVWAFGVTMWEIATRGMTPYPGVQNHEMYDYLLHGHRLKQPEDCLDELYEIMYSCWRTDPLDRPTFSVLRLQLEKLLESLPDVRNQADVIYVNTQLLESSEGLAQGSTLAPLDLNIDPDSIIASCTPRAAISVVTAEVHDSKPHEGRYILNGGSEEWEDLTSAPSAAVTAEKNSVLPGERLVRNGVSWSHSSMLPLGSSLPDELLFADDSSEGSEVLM

[8] = target: Ribosomal protein S6 kinase beta-1 (Homo sapiens) (UniProt P23443); assay: Inhibition of human RPS6KB1 at 10 uM using KKRNRTLTK as substrate by [gamma-33P]-ATP assay relative to control
Procedure, shortened: (§2)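 Kinase-panel profiling (50 oncogenic kinases) run by an outside contract service. The test compound was tested at a single concentration of 10 μM. Percent inhibition was calculated as 100 minus % remaining activity.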

[9] = target: Vascular endothelial growth factor receptor 1 (Homo sapiens) (UniProt P17948); assay: Inhibition of human FLT1 at 10 uM using poly[Glu:Tyr] (4:1) as substrate by [gamma-33P]-ATP assay relative to control; procedure, shortened: as §1
[10] = target: Inhibitor of nuclear factor kappa-B kinase subunit alpha (Homo sapiens) (UniProt O15111); assay: Inhibition of human IKKalpha at 10 uM using KKKKERLLDDRHDSGLDSMKDEE as substrate by [gamma-33P]-ATP assay relative to control; procedure, shortened: as §1
[11] = target: Insulin receptor (Homo sapiens) (UniProt P06213); assay: Inhibition of human IR at 10 uM using poly[Glu:Tyr] (4:1) as substrate by [gamma-33P]-ATP assay relative to control; procedure, shortened: as §1
Chain of Insulin receptor (Homo sapiens) (P06213 28-758 limits assumed): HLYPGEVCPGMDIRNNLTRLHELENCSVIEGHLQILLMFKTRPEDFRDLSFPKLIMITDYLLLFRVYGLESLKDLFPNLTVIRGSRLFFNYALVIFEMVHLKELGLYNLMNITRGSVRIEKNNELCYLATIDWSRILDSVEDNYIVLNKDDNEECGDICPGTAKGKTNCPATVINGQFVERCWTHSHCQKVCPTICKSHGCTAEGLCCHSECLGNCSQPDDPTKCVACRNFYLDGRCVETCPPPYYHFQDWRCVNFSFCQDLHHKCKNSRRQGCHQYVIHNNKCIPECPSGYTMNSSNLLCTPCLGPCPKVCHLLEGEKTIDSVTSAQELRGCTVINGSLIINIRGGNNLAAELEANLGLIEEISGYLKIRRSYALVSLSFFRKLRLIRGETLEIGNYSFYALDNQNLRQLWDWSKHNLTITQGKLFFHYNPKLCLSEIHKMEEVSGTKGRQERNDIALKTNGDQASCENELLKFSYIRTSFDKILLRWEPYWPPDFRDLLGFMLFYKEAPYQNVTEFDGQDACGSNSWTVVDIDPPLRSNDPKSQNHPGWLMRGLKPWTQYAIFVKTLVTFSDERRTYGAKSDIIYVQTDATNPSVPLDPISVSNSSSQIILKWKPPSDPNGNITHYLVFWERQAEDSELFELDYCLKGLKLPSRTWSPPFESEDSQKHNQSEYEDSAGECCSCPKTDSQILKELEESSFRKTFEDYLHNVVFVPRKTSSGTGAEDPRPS
Chain of Insulin receptor (Homo sapiens) (P06213 763-1382 limits assumed): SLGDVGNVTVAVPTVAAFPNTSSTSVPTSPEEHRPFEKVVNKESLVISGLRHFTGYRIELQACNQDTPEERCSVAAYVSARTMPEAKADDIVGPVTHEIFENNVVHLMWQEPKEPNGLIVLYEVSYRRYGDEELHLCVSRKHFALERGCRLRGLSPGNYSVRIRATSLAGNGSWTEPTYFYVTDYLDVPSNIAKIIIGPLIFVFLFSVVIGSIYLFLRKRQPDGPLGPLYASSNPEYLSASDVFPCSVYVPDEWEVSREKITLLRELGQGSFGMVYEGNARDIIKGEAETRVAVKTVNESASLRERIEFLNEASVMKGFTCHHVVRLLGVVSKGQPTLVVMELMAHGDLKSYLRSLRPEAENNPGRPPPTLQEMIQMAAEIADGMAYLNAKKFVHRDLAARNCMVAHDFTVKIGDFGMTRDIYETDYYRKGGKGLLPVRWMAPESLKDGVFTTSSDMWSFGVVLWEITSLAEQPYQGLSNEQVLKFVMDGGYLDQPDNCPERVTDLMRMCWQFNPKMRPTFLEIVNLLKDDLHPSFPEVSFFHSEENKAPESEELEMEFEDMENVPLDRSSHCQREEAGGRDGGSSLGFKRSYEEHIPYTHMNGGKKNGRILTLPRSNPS

[12] = target: Serine/threonine-protein kinase PLK1 (Homo sapiens, UniProt P53350); assay: Inhibition of human PLK1 at 10 uM using casein as substrate by [gamma-33P]-ATP assay relative to control; procedure, shortened: as §2
Chain of Serine/threonine-protein kinase PLK1 (P53350 whole entry): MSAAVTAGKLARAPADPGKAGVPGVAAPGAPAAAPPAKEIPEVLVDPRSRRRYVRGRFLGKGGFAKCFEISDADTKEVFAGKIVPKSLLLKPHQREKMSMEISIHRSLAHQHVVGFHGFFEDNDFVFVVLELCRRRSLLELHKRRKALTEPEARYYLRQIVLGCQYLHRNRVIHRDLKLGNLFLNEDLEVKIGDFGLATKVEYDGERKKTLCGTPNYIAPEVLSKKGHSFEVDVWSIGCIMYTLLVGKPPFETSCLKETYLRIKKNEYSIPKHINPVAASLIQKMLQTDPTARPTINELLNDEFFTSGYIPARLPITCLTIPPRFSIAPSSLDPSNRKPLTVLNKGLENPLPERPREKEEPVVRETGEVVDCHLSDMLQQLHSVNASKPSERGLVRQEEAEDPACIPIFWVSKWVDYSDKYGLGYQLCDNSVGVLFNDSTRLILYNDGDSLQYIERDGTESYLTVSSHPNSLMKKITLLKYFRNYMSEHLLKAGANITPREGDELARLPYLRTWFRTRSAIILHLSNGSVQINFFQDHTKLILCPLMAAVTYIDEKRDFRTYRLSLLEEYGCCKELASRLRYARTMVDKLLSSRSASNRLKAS

[13] = target: Proto-oncogene tyrosine-protein kinase receptor Ret (Homo sapiens) (UniProt P07949); assay: Inhibition of human RET at 10 uM using MEK1 (K97R) as substrate by [gamma-33P]-ATP assay relative to control; procedure, shortened: as §2
[14] = target: Tyrosine-protein kinase receptor TYRO3 (Homo sapiens) (UniProt Q06418); assay: Inhibition of human TYRO3 at 10 uM using poly[Glu:Tyr] (4:1) as substrate by [gamma-33P]-ATP assay relative to control; procedure, shortened: as §2
[15] = target: Focal adhesion kinase 1 (Homo sapiens, UniProt Q05397); assay: Inhibition of human FAK using poly[Glu:Tyr] (4:1) as substrate by [gamma-33P]-ATP assay
[16] = target: Tyrosine-protein kinase SYK (Homo sapiens, UniProt P43405); assay: Inhibition of human SYK using poly[Glu:Tyr] (4:1) as substrate by [gamma-33P]-ATP assay
[17] = target: Tyrosine-protein kinase receptor TYRO3 (Homo sapiens, UniProt Q06418); assay: Inhibition of human TYRO3 using poly[Glu:Tyr] (4:1) as substrate by [gamma-33P]-ATP assay
[18] = test system: MV4-11; assay: Antiproliferative activity against human MV4-11 cells after 2 days by spectrophotometric analysis; assay type: functional; settings: MV4-11, 48 h

IC50 [1]: < 0.5 nM | GI50 [2]: 730 nM | GI50 [3]: 1400 nM | inhibition [4]: 6.7% | inhibition [5]: 75.4% | inhibition [6]: 55.8% | inhibition [7]: 90.6% | inhibition [8]: 65.5% | inhibition [9]: 49% | inhibition [10]: 14.1% | inhibition [11]: 89.8% | inhibition [12]: 95.2% | inhibition [13]: 85.2% | inhibition [14]: 87.7% | IC50 [15]: 11 nM | IC50 [16]: 5.1 nM | IC50 [17]: 50 nM | GI50 [18]: 100 nM
Compound: CC(=O)N1CCN(c2ccc(Nc3ncc(C(F)(F)F)c(N4Cc5cccc(N(C)S(C)(=O)=O)c5C4)n3)cc2)CC1
